Inconclusive results are not listed.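 How the source made its calls, unless noted: active means growth inhibition above 25% in both replicates, a cutoff set 3 SD above the mean; inconclusive means above 25% in only one replicate; inactive means the rest.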
Experiments:
[1] = S. cerevisiae growth inhibition in permissive medium (OD615), pilot counter-assay for S. cerevisiae lifespan shortening project, permissive growth control (AID 705); conditions: OD615, 24 h, at 10 µM, hits give high values
Procedure, shortened: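 Material: engineered DeaD yeast; Compound: one dose 10 µM, DMSO 0.25% final; Detection: absorbance (optical density) at 615 nm; Buffer or medium: permissive raffinose/galactose medium; Timing: 24 h exposure, 30 °C.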

[2] = S. cerevisiae growth inhibition in restrictive medium, OD615, pilot screen, restrictive growth control, yeast lifespan reduction project (AID 706;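 active means growth inhibition above a set limit, 3 SD over mean compound inhibition, in both replicates, cut at about 43% in these data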;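 further: modified DeaD lifespan yeast strain shifted to restrictive glucose medium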); conditions: OD615, 48 h, at 10 µM, hits give high values
Procedure, shortened: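 Buffer or medium: restrictive glucose medium (CSMM-D); test system: modified S. cerevisiae; doses: single dose of 10 µM compound final, 0.25% DMSO; schedule: 48 h compound exposure at 30 °C; detection: absorbance (optical density) measured at 615 nm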

[3] = doxorubicin toxicity protection in MRP-1 cells – H69AR cells, CellTiter-Glo, duplicate, MRP-1 activator project, pilot screen (AID 807;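 active means viability increase at or above a cutoff of the median across tested compounds plus 3 SD, cut at about 8.5% in these data, passing the limit was not always enough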;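 further: compound pretreatment 18-22 h then 72 h combined with doxorubicin; 0% = doxorubicin alone and 100% = vehicle without doxorubicin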); conditions: H69AR viability with doxorubicin, CellTiter-Glo luminescence; at 10 µM; hits give high values
[4] = viability of PTEN-null HCT116 cells – cell-based, HCT116 clonal line, CellTiter-Glo, pilot screen (AID 824;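 active means viability at or below 27.92% in each of two runs, the all-compound median minus 4 SD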;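 further: 0% = 20 µM Hyamine control and 100% = vehicle cell control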); conditions: HCT116 PTEN-deleted viability, 60 h, at 10 µM, hits give low values
[5] = RAM pathway blockade in budding yeast – dse1pr::URA3 reporter, 5-FOA selection, pilot screen (AID 869;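 active means inhibition over a set limit, the all-compound mean plus 3 SD, in both replicate runs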;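 further: 0% = DMSO wells with no growth and 100% = 10 µM 1-NA-PP1 with full growth; RAM network block rescues cells from 5-FOA so hits raise OD615 growth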); conditions: S. cerevisiae dse1pr::URA3 5-FOA growth, OD615, 2 d; at 10 µM; hits give high values; strain carries analog-sensitive mutant Cbk1 kinase
[6] = RAM signaling pathway blockade in yeast – S. cerevisiae, Pdr1DBD-CYC8 efflux-inhibited sensitized strain, primary screen (AID 1298;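 active means RAM network inhibition above 8.4% in each of two replicates, 3 SD over the compound average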;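 further: 0% = DMSO untreated cells without growth and 100% = 10 µM 1-NA-PP1 full growth; higher means more yeast growth rescued from 5-FOA killing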); conditions: S. cerevisiae cbk1-as DSE1-URA3 strain, 5-FOA growth OD615, 2 d; at 50 µM; hits give high values

Cc1cccc(NC(=O)CS(=O)(=O)c2cn(C)c3ccccc23)c1C
inactive: growth inhibition [1] -8.09% | growth inhibition [2] -5.75% | viability increase [3] -3.27% | viability [4] 96.5% | inhibition [5] 1.46% | RAM network inhibition [6] 3.02%

CCc1cccc(C)c1NC(=O)CCCC(=O)O
inactive: growth inhibition [1] -0.24% | growth inhibition [2] -1.56% | viability increase [3] -1.29% | viability [4] 102% | inhibition [5] 0.44% | RAM network inhibition [6] -0.21%

O=C(Cc1c(C(=O)O)[nH]c2ccccc12)Nc1ccc2c(c1)OCO2
inactive: growth inhibition [1] -7.96% | growth inhibition [2] -0.57% | viability increase [3] -2.23% | viability [4] 99.7% | inhibition [5] 0.445% | RAM network inhibition [6] 2.01%

CS(=O)(=O)N(CC(=O)NCc1ccncc1)c1cc(Cl)cc(Cl)c1
inactive: growth inhibition [1] -7.62% | growth inhibition [2] -10.8% | viability increase [3] -2.29% | viability [4] 105% | inhibition [5] 1.33% | RAM network inhibition [6] 0.15%

CCOc1ccc(S(=O)(=O)N(C)c2ccc(OCC(=O)Nc3ccc4[nH]c(=O)[nH]c4c3)cc2)cc1
inactive: growth inhibition [1] -7.61% | growth inhibition [2] -11.1% | viability increase [3] -4.94% | viability [4] 94.1% | inhibition [5] 0.8% | RAM network inhibition [6] 7.12%

Cc1cc(NC(=O)COC(=O)C2CCN(S(=O)(=O)c3ccc(Cl)cc3)CC2)no1
inactive: growth inhibition [1] 4.11% | growth inhibition [2] -2.37% | viability increase [3] -2.01% | viability [4] 98.9% | inhibition [5] 1.19% | RAM network inhibition [6] 1.38%

CCCC(C)NC(=O)c1ccc(F)cc1 (centres undefined)
inactive: growth inhibition [1] -11.8% | growth inhibition [2] -7.83% | viability increase [3] -1.81% | viability [4] 99.9% | inhibition [5] 0.66% | RAM network inhibition [6] 1.8%

O=C(C1CCCN(S(=O)(=O)c2ccc(F)cc2)C1)N(Cc1cccs1)C1CC1 (centres undefined)
inactive: growth inhibition [1] -11.5% | growth inhibition [2] -6.14% | viability increase [3] -1.34% | viability [4] 71.7% | inhibition [5] 2.02% | RAM network inhibition [6] 2.87%

CS(=O)(=O)N(CC(=O)N1CCCCCC1)c1cccc(Br)c1
inactive: growth inhibition [1] -9.19% | growth inhibition [2] -11.5% | viability increase [3] -2.75% | viability [4] 94.5% | inhibition [5] 1.21% | RAM network inhibition [6] 1.44%

O=C(c1ccc(CN2CCOCC2)cc1)N1CCC(Cc2ccccc2)CC1
inactive: growth inhibition [1] -5.94% | growth inhibition [2] -3.29% | viability increase [3] -0.71% | viability [4] 93.1% | inhibition [5] 1.29% | RAM network inhibition [6] 9.1%

Cc1nnc(NC(=O)CSc2nccn2-c2cccc(C)c2C)s1
inactive: growth inhibition [1] -7.29% | growth inhibition [2] 11.5% | viability increase [3] -5.19% | viability [4] 30.1% | inhibition [5] 0.035% | RAM network inhibition [6] 4.71%

CSc1nnc2c(n1)OC(c1cn(C)c3ccccc13)N(C(C)=O)c1ccccc1-2 (centres undefined)
inactive: growth inhibition [1] -8.46% | growth inhibition [2] -4.85% | viability increase [3] -2.79% | viability [4] 98.9% | inhibition [5] 1.54% | RAM network inhibition [6] 3.59%

CCCn1c(C(C)NC(=O)c2ccccc2)nc2ccccc21 (centres undefined)
inactive: growth inhibition [1] -8.46% | growth inhibition [2] -6.87% | viability increase [3] -2.18% | viability [4] 97.6% | inhibition [5] 2.92% | RAM network inhibition [6] 5.38%

Cc1cccc(N(CC(=O)Nc2c(C)n(C)n(-c3ccccc3)c2=O)S(C)(=O)=O)c1
inactive: growth inhibition [1] -9.29% | growth inhibition [2] -0.62% | viability increase [3] -0.12% | viability [4] 106% | inhibition [5] 1.61% | RAM network inhibition [6] 1.64%

CC1=CCC(C(=O)O)C(C(=O)O)C1 (centres undefined)
inactive: growth inhibition [1] -2.08% | growth inhibition [2] -10.3% | viability increase [3] -2.04% | viability [4] 95.7% | inhibition [5] 1.69% | RAM network inhibition [6] 1.34%

COc1cc2c(C(=O)N3CCN(Cc4ccc5c(c4)OCO5)CC3)cn(C)c(=O)c2cc1OC
inactive: growth inhibition [1] -8.34% | growth inhibition [2] -4.51% | viability increase [3] -6.92% | viability [4] 95.6% | inhibition [5] 0.85% | RAM network inhibition [6] 1.29%

COc1ccc(NC(=O)c2oc3ccccc3c2C)c(OC)c1
inactive: growth inhibition [1] -7.12% | growth inhibition [2] -1.27% | viability increase [3] -3.83% | viability [4] 96.1% | inhibition [5] 0.97% | RAM network inhibition [6] 7.99%

Cc1ccc(CNC(=O)c2oc3ccc(S(=O)(=O)N4CCC5(CC4)OCCO5)cc3c2C)cc1
inactive: growth inhibition [1] -11% | growth inhibition [2] -10% | viability increase [3] -0.6% | viability [4] 52.6% | inhibition [5] 1.35% | RAM network inhibition [6] 2.87%

CCOC(=O)N1CCN(C(=O)c2oc3ccc(S(=O)(=O)N4CCOCC4)cc3c2C)CC1
inactive: growth inhibition [1] -6.53% | growth inhibition [2] -12.6% | viability increase [3] -4.64% | viability [4] 99.9% | inhibition [5] 2.71% | RAM network inhibition [6] 4.61%

CCN(CC)c1ccc(CNC23CN4CN(CN(C4)C2)C3)cc1
inactive: growth inhibition [1] -8.69% | growth inhibition [2] 2.79% | viability increase [3] -2.2% | viability [4] 94.1% | inhibition [5] 1.72% | RAM network inhibition [6] 2.4%

C#CCN1C(=O)C(O)(CC(=O)c2ccc3c(c2)OCCO3)c2ccccc21 (centres undefined)
inactive: growth inhibition [1] -19% | growth inhibition [2] -18.4% | viability increase [3] -2.81% | viability [4] 49.2% | inhibition [5] 0.74% | RAM network inhibition [6] 6.75%

CCOC(=O)C(C(=O)Nc1cccc(C)n1)C1CCCCC1 (centres undefined)
inactive: growth inhibition [1] -6.76% | growth inhibition [2] -0.005% | viability increase [3] 1.76% | viability [4] 88.1% | inhibition [5] 3.22% | RAM network inhibition [6] 2.72%

Cc1c(C)[n+](=O)c(-c2ccc(F)cc2)c(C)n1[O-]
inactive: growth inhibition [1] -1.22% | growth inhibition [2] 3.79% | viability increase [3] -3.29% | viability [4] 98.3% | inhibition [5] 0.535% | RAM network inhibition [6] 4.01%

C/C(CC(O)c1ccc2ccccc2n1)=N/O (centres undefined)
inactive: growth inhibition [1] 1.34% | growth inhibition [2] 1.94% | viability increase [3] -0.7% | viability [4] 103% | inhibition [5] 0.445% | RAM network inhibition [6] 1.08%

Cc1noc(C)c1CSc1nnc(-c2cc(Cl)ccc2Cl)n1N
inactive: growth inhibition [1] 8.57% | growth inhibition [2] 8.54% | viability increase [3] -2.82% | viability [4] 95% | inhibition [5] 1.9% | RAM network inhibition [6] 2.06%

COc1ccc(C2=[N+]([O-])C(C)(C)N(O)C2(C)C)cc1
inactive: growth inhibition [1] -8.58% | growth inhibition [2] 12.9% | viability increase [3] -1.34% | viability [4] 100% | inhibition [5] 1.38% | RAM network inhibition [6] 0.67%

Cc1ccc2nc(NC(=O)c3cccs3)sc2c1
inactive: growth inhibition [1] -2.67% | growth inhibition [2] 10.6% | viability increase [3] -4.54% | viability [4] 69.2% | inhibition [5] 1.29% | RAM network inhibition [6] 4.15%

CCCCNC(=O)NS(=O)(=O)c1ccc(NS(=O)(=O)c2ccccc2)cc1
inactive: growth inhibition [1] -10.8% | growth inhibition [2] -7.74% | viability increase [3] -0.52% | viability [4] 98.4% | inhibition [5] 2.14% | RAM network inhibition [6] 4.35%

CCOc1ccccc1N(CC(=O)Nc1ccc2c(c1)OCO2)S(C)(=O)=O
inactive: growth inhibition [1] -8.59% | growth inhibition [2] -22.3% | viability increase [3] -0.96% | viability [4] 100% | inhibition [5] 1.7% | RAM network inhibition [6] -0.87%

O=C(CN1CCN(c2ccccn2)CC1)N(c1ccccc1)c1ccc2ccccc2c1
inactive: growth inhibition [1] -6.17% | growth inhibition [2] -0.835% | viability increase [3] -1.57% | viability [4] 69.9% | inhibition [5] 2.88% | RAM network inhibition [6] 5.32%

COc1cc(S(=O)(=O)N2CCCCCC2)c(OC)cc1Br
inactive: growth inhibition [1] 0.23% | growth inhibition [2] -10.7% | viability increase [3] -0.06% | viability [4] 77.4% | inhibition [5] -0.43% | RAM network inhibition [6] 5.23%

CCN(CC)C(=O)C(C)N(C#N)c1nc(NC(C)C)nc(NC(C)C)n1 (centres undefined)
inactive: growth inhibition [1] -9.32% | growth inhibition [2] -0.315% | viability increase [3] -3.7% | viability [4] 101% | inhibition [5] 0.715% | RAM network inhibition [6] 2.25%

CCCCC1CC(CSc2ncn[nH]2)OC1=O (centres undefined)
inactive: growth inhibition [1] -11.3% | growth inhibition [2] -7.68% | viability increase [3] 1.38% | viability [4] 98% | inhibition [5] 1.21% | RAM network inhibition [6] 0.01%

COc1ccccc1-n1c(SCC(=O)Nc2nnc(C)s2)nc2c(c1=O)SCC2
inactive: growth inhibition [1] -5.29% | growth inhibition [2] 3.71% | viability increase [3] -3.7% | viability [4] 80.6% | inhibition [5] 0.81% | RAM network inhibition [6] 3.59%

COc1cc(C)c(C(C)C)cc1S(=O)(=O)n1cnc(C)c1
inactive: growth inhibition [1] 0.115% | growth inhibition [2] 6.4% | viability increase [3] -3.58% | viability [4] 37.8% | inhibition [5] 0.425% | RAM network inhibition [6] 4.02%

Cn1cnnc1SCC(=O)c1ccco1
inactive: growth inhibition [1] -5.92% | growth inhibition [2] -3.4% | viability increase [3] -1.08% | viability [4] 106% | inhibition [5] 0.79% | RAM network inhibition [6] 3.27%

COc1cc(/C=N/n2cnnc2)ccc1OC(=O)c1cccnc1
inactive: growth inhibition [1] -8.46% | growth inhibition [2] -8.55% | viability increase [3] -2.5% | viability [4] 97.8% | inhibition [5] 0.985% | RAM network inhibition [6] 0.57%

NS(=O)(=O)c1ccc(NC(=O)COC(=O)CCNC(=O)NC23CC4CC(CC(C4)C2)C3)cc1
inactive: growth inhibition [1] -10.4% | growth inhibition [2] -4.2% | viability increase [3] 0.2% | viability [4] 98.6% | inhibition [5] 0.55% | RAM network inhibition [6] 3.28%

COc1ccc(-c2nc(SC)n(C)c(=O)c2C#N)cc1OC
inactive: growth inhibition [1] -6.31% | growth inhibition [2] -12.2% | viability increase [3] -4.81% | viability [4] 87.9% | inhibition [5] 0.12% | RAM network inhibition [6] 9.22%

Source: PubChem BioAssay
